In ChEMBL document CHEMBL1157578, “Design, synthesis, and biological evaluation of novel water-soluble triptolide derivatives: Antineoplastic activity against imatinib-resistant CML cells bearing T315I mutant Bcr-Abl” (Bioorg Med Chem, 2010):
pIC50: −log10 of the molar value. The source made the active and inactive calls. The rule behind the calls is not given here.

Experiments:
[1] = Aqueous solubility in water; format: physicochemical; conditions: buffer
[2] = Cytotoxicity against human KBM5 cells harboring wild type Bcr-Abl after 72 hrs by MTS assay; format: functional, cell-based; conditions: KBM5, 72 h
Procedure, shortened: (§1)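 KBM5 (wild-type p210 Bcr-Abl) or KBM5-T315I cells in IMDM + 10% heat-inactivated FCS. The T315I subline was kept in 1 µM imatinib, removed 2–3 days before assay. Cells incubated 72 h with increasing concentrations. Viability by MTS at 490 nm, as percent of control; IC50 from dose–response curves.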

KBM5 [3] = assay: Cytotoxicity against imatinib-resistant human KBM5 cells harboring Bcr-Abl T315I mutant at 0.001 to 17 uM after 72 hrs by MTS assay; format: functional, cell-based; procedure, shortened: as §1
KBM5 [4] = assay: Cytotoxicity against human KBM5 cells harboring wild type Bcr-Abl at 0.001 to 17 uM after 72 hrs by MTS assay; format: functional, cell-based; procedure, shortened: as §1
[5] = Cytotoxicity against imatinib-resistant human KBM5 cells harboring Bcr-Abl T315I mutant after 72 hrs by MTS assay; format: functional, cell-based; conditions: KBM5, 72 h; procedure, shortened: as §1
[6] = Cytotoxicity against mouse 32D cells harboring wild type Bcr-Abl after 72 hrs by MTS assay; format: functional, cell-based
Procedure, shortened: (§2)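 32D myeloid cells stably expressing wild-type or T315I Bcr-Abl, maintained in RPMI 1640 + 10% FBS. Treated with increasing concentrations for 72 h. Viability by MTS, optical density at 490 nm.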

[7] = Cytotoxicity against NHFB after 72 hrs by MTS assay; parameters: species or system Homo sapiens
Procedure, shortened: (§3)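 MEF and NHFB fibroblasts cultured in DMEM + 10% FCS. Exposed to increasing concentrations for 72 h. Viability by MTS reagent, optical density at 490 nm.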

MEF = assay: Cytotoxicity against MEF after 72 hrs by MTS assay; format: cell-based; conditions: Mus musculus; procedure, shortened: as §3
[8] = Cytotoxicity against imatinib-resistant mouse 32D cells harboring Bcr-Abl T315I mutant after 72 hrs by MTS assay; format: functional, cell-based; procedure, shortened: as §2
[9] = Downregulation of Bcr-Abl protein level in mouse 32D cells harboring wild type Bcr-Abl after 18 hrs by Western blot analysis; format: functional, cell-based
Procedure, shortened: (§4)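 Cells exposed for 18 h at the indicated concentrations. Whole-cell lysates made in RIPA buffer with phosphatase and protease inhibitors. Western blot for Bcr-Abl (c-Abl C-19), phospho-c-Abl Y245, phospho-RNA polymerase II, PARP, and actin as loading control.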

DU-145 = assay: Inhibition of RNA polymerase 2 in human DU145 cells assessed as decrease in polymerase 2 phosphorylation at 50 to 100 nM after 18 hrs by Western blot analysis; format: cell-based
[10] = Downregulation of Bcr-Abl mRNA level in human KBM5 cells harboring wild type Bcr-Abl at 50 to 100 nM after 18 hrs by semi-quantitative RT-PCR analysis; format: functional, cell-based
Procedure, shortened: (§5)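 KBM5 and KBM5-T315I cells exposed to 50 or 100 nM, or control medium, for 18 h. Bcr-Abl and GAPDH mRNA measured by semi-quantitative RT-PCR; products run on 1% agarose and stained with ethidium bromide.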

[11] = Downregulation of Bcr-Abl protein level in mouse 32D cells harboring Bcr-Abl T315I mutant after 18 hrs by Western blot analysis; format: functional, cell-based; procedure, shortened: as §4
KBM5 [12] = assay: Inhibition of RNA polymerase 2 in human KBM5 cells harboring Bcr-Abl T315I mutant assessed as decrease in polymerase 2 phosphorylation after 18 hrs by Western blot analysis; format: cell-based; procedure, shortened: as §4
KBM5 [13] = assay: Induction of apoptosis in human KBM5 cells harboring wild type Bcr-Abl assessed as PARP cleavage at 50 to 100 uM after 18 hrs by Western blot analysis; format: functional, cell-based
[14] = Downregulation of Bcr-Abl mRNA level in human KBM5 cells harboring Bcr-Abl T315I mutant at 50 to 100 nM after 18 hrs by semi-quantitative RT-PCR analysis; format: functional, cell-based; procedure, shortened: as §5
KBM5 [15] = assay: Inhibition of RNA polymerase 2 in human KBM5 cells harboring wild type Bcr-Abl assessed as decrease in polymerase 2 phosphorylation after 18 hrs by Western blot analysis; format: cell-based; procedure, shortened: as §4
[16] = Downregulation of Bcr-Abl protein level in human KBM5 cells harboring Bcr-Abl T315I mutant after 18 hrs by Western blot analysis; format: functional, cell-based; procedure, shortened: as §4
[17] = Downregulation of Bcr-Abl protein level in human KBM5 cells harboring wild type Bcr-Abl after 18 hrs by Western blot analysis; format: functional, cell-based; procedure, shortened: as §4
HeLa = assay: Inhibition of RNA polymerase 2 in human HeLa cells assessed as decrease in polymerase 2 phosphorylation at 50 to 100 nM after 18 hrs by Western blot analysis; format: cell-based
KBM5 [18] = assay: Induction of apoptosis in human KBM5 cells harboring Bcr-Abl T315I mutant assessed as PARP cleavage at 50 to 100 uM after 18 hrs by Western blot analysis; format: functional, cell-based
HCT-116 = assay: Inhibition of RNA polymerase 2 in human HCT116 cells assessed as decrease in polymerase 2 phosphorylation at 50 to 100 nM after 18 hrs by Western blot analysis; format: cell-based

SMILES	solubility [1]	pIC50 [2]	Activity (KBM5 [3])	Activity (KBM5 [4])	pIC50 [5]	other results
CNCC(=O)O[C@@H]1[C@@]2(C(C)C)O[C@H]2[C@@H]2O[C@@]23[C@H]2CCC4=C(COC4=O)[C@@H]2C[C@@H]2O[C@]213	Soluble	6.46	Active	Active	6.51	
CC(C)[C@]12O[C@H]1[C@@H]1O[C@]13[C@]1(O[C@H]1C[C@H]1C4=C(CC[C@@]13C)C(=O)OC4)[C@@H]2O [TRIPTOLIDE]	Insoluble	7.99	Active	Active	8.08	pIC50 [6]: 7.49; pIC50 [7]: 5.06; pIC50 (MEF): 5.04; pIC50 [8]: 7.47
CC(C)[C@]12O[C@H]1[C@@H]1O[C@@]13[C@H]1CCC4=C(COC4=O)[C@@H]1C[C@@H]1O[C@@]13[C@@H]2OC(=O)CNCCN	Soluble	6.11	Active	Active	6.02	
CC(C)[C@]12O[C@H]1[C@@H]1O[C@@]13[C@H]1CCC4=C(COC4=O)[C@@H]1C[C@@H]1O[C@@]13[C@@H]2OC(=O)CN1CCNCC1	Soluble	6.30	Active	Active	6.26	
CCCCCCCCCCCCNCC(=O)O[C@@H]1[C@@]2(C(C)C)O[C@H]2[C@@H]2O[C@@]23[C@H]2CCC4=C(COC4=O)[C@@H]2C[C@@H]2O[C@]213		5.27	inactive	inactive	5.98	
CC(C)[C@]12O[C@H]1[C@@H]1O[C@@]13[C@H]1CCC4=C(COC4=O)[C@@H]1C[C@@H]1O[C@@]13[C@@H]2OC(=O)CNc1ccc(Cl)cc1		5.30	inactive	inactive	6.13	
CC(C)[C@]12O[C@H]1[C@@H]1O[C@@]13[C@H]1CCC4=C(COC4=O)[C@@H]1C[C@@H]1O[C@@]13[C@@H]2OC(=O)CN(CCO)CCO		5.55	inactive	inactive	5.81	
CC(C)[C@]12O[C@H]1[C@@H]1O[C@@]13[C@H]1CCC4=C(COC4=O)[C@@H]1C[C@@H]1O[C@@]13[C@@H]2OC(=O)CN		7.72			7.93	pIC50 [6]: 7.30; pIC50 [7]: 4.94; pIC50 (MEF): 4.95; pIC50 [8]: 7.36
CC(C)[C@]12O[C@H]1[C@@H]1O[C@@]13[C@H]1CCC4=C(COC4=O)[C@@H]1C[C@@H]1O[C@@]13[C@@H]2OC(=O)CCl			Active	Active		
CCN(CC)CC(=O)O[C@@H]1[C@@]2(C(C)C)O[C@H]2[C@@H]2O[C@@]23[C@H]2CCC4=C(COC4=O)[C@@H]2C[C@@H]2O[C@]213	Soluble	7.11	Active	Active		
CC(C)[C@]12O[C@H]1[C@@H]1O[C@@]13[C@H]1CCC4=C(COC4=O)[C@@H]1C[C@@H]1O[C@@]13[C@@H]2OC(=O)CNCCO	Soluble	7.74	Active	Active	7.71	pIC50 [6]: 7.21; Activity [9]: Dose-dependent effect; inhibition (DU-145): Active; Activity [10]: Active; Activity [11]: Dose-dependent effect; inhibition (KBM5 [12]): Dose-dependent effect; pIC50 [7]: 5.00; Activity (KBM5 [13]): Active; Activity [14]: Active; inhibition (KBM5 [15]): Dose-dependent effect; Activity [16]: Dose-dependent effect; Activity [17]: Dose-dependent effect; inhibition (HeLa): Active; pIC50 (MEF): 4.98; pIC50 [8]: 7.13; Activity (KBM5 [18]): Active; inhibition (HCT-116): Active
COC(=O)[C@H](C)NCC(=O)O[C@@H]1[C@@]2(C(C)C)O[C@H]2[C@@H]2O[C@@]23[C@H]2CCC4=C(COC4=O)[C@@H]2C[C@@H]2O[C@]213	Soluble	7.73	Active	Active	7.85	
CC(C)[C@]12O[C@H]1[C@@H]1O[C@@]13[C@H]1CCC4=C(COC4=O)[C@@H]1C[C@@H]1O[C@@]13[C@@H]2OC(=O)CNc1nccc(-c2cccnc2)n1	Soluble	6.53	Active	Active	6.67	
